# Assay results published in ChEMBL document CHEMBL1123661, “Structural alterations that differentially affect the mutagenic and antitrichomonal activities of 5-nitroimidazoles” (J Med Chem, 1987).
# Assays:
# [1] = test system: Salmonella typhimurium TA100; test: The Mutagenicity in Salmonella typhimurium TA100 relative to Ronidazole.
# Tritrichomonas suis = test: In vitro anti-trichomonal activity against Trichomonas foetus-Ortho strain-2.; type: functional; conditions: read-out: ED50 (the source's name)
# How it was run: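 Trichomonas foetus Ortho strain 2 was grown in Diamond's medium with gentamycin (24 μg/mL) and 10% calf serum. 2×10^6 trichomonads were added to 1.8 mL medium. Compound was given in water or Me₂SO (final ≤1%, with solvent controls) over a range bracketing the EC₅₀. Motile survivors were counted after 24 h at 37 °C. The value is the mean of two or three determinations.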
# [2] = Safety index.; type: toxicity; conditions: read-out: Safety index
# How it was run: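 Index derived as [(ED₅₀ of reference × mutagenicity of reference)]/(ED₅₀ × mutagenicity), using the antitrichomonal ED₅₀ and the TA100 mutagenicity (relative to reference) measured here.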
# [3] = test system: Salmonella typhimurium TA100; test: The Mutagenicity was determined in Salmonella typhimurium TA100 relative to compound 20; ND means not detectable
Structure (SMILES),Mutagenicity [1],EC50 (Tritrichomonas suis),selectivity ratio [2],Mutagenicity [3]
Cc1nc(CCO)n(C)c1[N+](=O)[O-],0.8%,,,
Cc1nc(-c2ccc(F)cc2)n(C)c1[N+](=O)[O-],15%,10 µg/mL,0.27,
Cc1nc(CCO)c([N+](=O)[O-])n1C,0.28%,2 µg/mL,71,
Cn1c(-c2ccc(F)cc2)nc(CCO)c1[N+](=O)[O-],8%,7.7 µg/mL,0.65,
Cc1ncc([N+](=O)[O-])n1CCO [METRONIDAZOLE],,0.4 µg/mL,,
Cc1nc(C)n(CCO)c1[N+](=O)[O-],0.3%,21.5 µg/mL,6.2,
Cn1c([N+](=O)[O-])cnc1CO,16%,1.6 µg/mL,1.6,
Cn1c([N+](=O)[O-])cnc1CCO,19%,,,
Cc1nc(Br)c([N+](=O)[O-])n1C,8%,0.75 µg/mL,0.65,
Cn1cnc(F)c1[N+](=O)[O-],16%,3.6 µg/mL,0.7,
CC(=O)Oc1cc(C(=O)OCCn2c([N+](=O)[O-])cnc2C)cc(OC(C)=O)c1OC(C)=O,0.23%,6.6 µg/mL,26,
Cc1nc(CCOC(=O)C(C)(C)C)c([N+](=O)[O-])n1C,2.6%,11 µg/mL,1.4,
CC(=O)OCCc1nc(C)n(C)c1[N+](=O)[O-],1%,2.8 µg/mL,14,
CC(=O)Oc1cc(C(=O)OCCn2c([N+](=O)[O-])cnc2-c2ccc(F)cc2)cc(OC(C)=O)c1OC(C)=O,17%,3.9 µg/mL,0.6,
Cc1nc(C)n(C)c1[N+](=O)[O-],0.4%,32 µg/mL,3.1,
Cn1c([N+](=O)[O-])cnc1-c1ccc(F)cc1,300%,0.25 µg/mL,0.53,
Cn1c([N+](=O)[O-])cnc1COC(N)=O [RONIDAZOLE],100%,0.4 µg/mL,1,
Cc1ncc([N+](=O)[O-])n1C [DIMETRIDAZOLE],15%,0.3 µg/mL,8.9,
Cc1nc(F)c([N+](=O)[O-])n1C,,14.5 µg/mL,,Not detectable
Cn1c(CO)nc(CCO)c1[N+](=O)[O-],1%,20 µg/mL,2,
CC(=O)Oc1cc(C(=O)OCc2ncc([N+](=O)[O-])n2C)cc(OC(C)=O)c1OC(C)=O,26%,2.35 µg/mL,0.6,
Cc1nc(COC(N)=O)n(C)c1[N+](=O)[O-],2%,1 µg/mL,20,
COc1cc(C(=O)OCCn2c([N+](=O)[O-])cnc2C)cc(OC)c1OC,12%,1.35 µg/mL,2.5,
